Drawing on ChEMBL document CHEMBL3120045, “Monovalent mannose-based DC-SIGN antagonists: targeting the hydrophobic groove of the receptor” (Eur J Med Chem, 2014), this text covers IC50, Activity and Ki for ten compounds.

The target in data set [1] is T1, CD209 antigen (Homo sapiens, UniProt Q9NNX6).
T1 sequence (Q9NNX6 whole entry): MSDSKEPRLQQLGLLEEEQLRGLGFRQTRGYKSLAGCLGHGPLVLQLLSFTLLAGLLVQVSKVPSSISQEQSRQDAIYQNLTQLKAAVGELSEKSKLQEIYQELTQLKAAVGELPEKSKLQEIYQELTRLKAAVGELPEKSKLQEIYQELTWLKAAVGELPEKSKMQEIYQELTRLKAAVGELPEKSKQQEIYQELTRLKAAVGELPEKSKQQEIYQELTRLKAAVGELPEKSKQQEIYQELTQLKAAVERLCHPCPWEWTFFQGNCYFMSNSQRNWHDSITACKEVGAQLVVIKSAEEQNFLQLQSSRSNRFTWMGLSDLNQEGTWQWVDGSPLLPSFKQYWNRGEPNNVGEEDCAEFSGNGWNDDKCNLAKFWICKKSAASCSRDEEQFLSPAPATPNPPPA
Nature of the data set: Antagonist activity at DC-SIGN receptor (unknown origin) assessed as inhibition of mannosylated BSA binding by SPR assay.

Data set [2] addresses T1, CD209 antigen. As to the kind of experiment: Displacement of biotinylated HIV1 gp120 from DC-SIGN receptor carbohydrate recognition domain (unknown origin) after 2 hrs by solid-phase competitive displacement assay.
The nature of data set [3]: Cytotoxicity against human DC at 250 uM after 24 hrs by propidium iodide staining-based flow cytometry. In outline:
(§1)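 Immature DCs, seeded after 5 days of culture at 0.5 × 10⁶ cells/ml, were treated with compounds at 50, 100 and 250 for 24 h. Cells were then harvested, stained with propidium iodide for 15 min and analysed by flow cytometry. The percentage of PI-positive cells was taken as the percentage of dead cells.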

The nature of data set [4]: Cytotoxicity against human DC at 100 uM after 24 hrs by propidium iodide staining-based flow cytometry. Summed up:
as §1

Data set [5] in a line: Cytotoxicity against human DC at 250 uM after 24 hrs by propidium iodide staining-based flow cytometry.
Data set [6] can be described thus: Cytotoxicity against human DC at 50 uM after 24 hrs by propidium iodide staining-based flow cytometry. In outline:
as §1

Data set [7] addresses T1, CD209 antigen. As to the kind of experiment: Displacement of [125I]-Man30-BSA from DC-SIGN receptor carbohydrate recognition domain (unknown origin) after 2 hrs by gamma-counting analysis.

`COC(=O)[C@H]1C[C@H](OCCN=[N+]=[N-])[C@@H](O[C@H]2O[C@H](CO)[C@@H](O)[C@H](O)[C@@H]2O)C[C@@H]1C(=O)OC`: the IC50 in data set [1] came out at 1020 µM; in data set [2], 2760 µM.
`OC[C@H]1O[C@H](OC(COc2cccc3ccccc23)COc2cccc3ccccc23)[C@@H](O)[C@@H](O)[C@@H]1O`: the Activity entry in data set [3] is “Toxic”; in data set [4] it was “Toxic”; in data set [5], “Toxic”; in data set [6], “Non-toxic”.
As for `OC[C@H]1O[C@H](OCC(COc2ccc3ccccc3c2)Oc2ccc3ccccc3c2)[C@@H](O)[C@@H](O)[C@@H]1O` (mixture of isomers), the Activity entry is “Toxic” in data set [3], “Toxic” in data set [5] and “Non-toxic” in data set [6].
Consider `[N-]=[N+]=NCCO[C@H]1C[C@H](C(=O)NCc2ccc(CO)cc2)[C@@H](C(=O)NCc2ccc(CO)cc2)C[C@@H]1O[C@H]1O[C@H](CO)[C@@H](O)[C@H](O)[C@@H]1O`, for which the IC50 in data set [1] worked out at 325 µM; in data set [2], 420 µM.
`N#Cc1ccc(C(=O)NCC(CNC(=O)c2ccc(C#N)cc2)O[C@H]2O[C@H](CO)[C@@H](O)[C@H](O)[C@@H]2O)cc1`: the Activity result in data set [6] is listed as “Non-toxic”.
In data set [7], `OC[C@H]1OC(O)[C@@H](O)[C@@H](O)[C@@H]1O` (stereo partly drawn) [D-MANNOSE] showed a Ki of 13100 µM.
Turning to `O=C(NCC(CNC(=O)c1ccc2ccccc2c1)O[C@H]1O[C@H](CO)[C@@H](O)[C@H](O)[C@@H]1O)c1ccc2ccccc2c1`, the figures for the Activity result in data set [3], in data set [5] and in data set [6] were “Toxic”, “Toxic” and “Non-toxic”, respectively.
With `COc1ccc(OCC(CO[C@H]2O[C@H](CO)[C@@H](O)[C@H](O)[C@@H]2O)Oc2ccc(OC)cc2)cc1` (mixture of isomers), the Activity result in data set [6] is given as “Non-toxic”.
`COc1ccc2ccc(OCC(COc3ccc4ccc(OC)cc4c3)O[C@H]3O[C@H](CO)[C@@H](O)[C@H](O)[C@@H]3O)cc2c1`: the Activity result in data set [3] is listed as “Toxic”; in data set [4] it was “Toxic”; in data set [5], “Toxic”; in data set [6], “Non-toxic”.
In data set [7], `C[C@H](O)[C@@H](O)[C@@H](O)[C@H](O)C=O` [L-FUCOSE] gave a Ki of 6700 µM. Further, in data set [2], the IC50 is 2950 µM.
